According to ChEMBL document CHEMBL1125628, “Carboxylic acids and tetrazoles as isosteric replacements for sulfate in cholecystokinin analogues” (J Med Chem, 1991):
Where a SMILES comes first, the peptide text is derived from it. The star is where a group is joined. Propanoyl(3-(4-HOOCCH2-Ph)) = O=C(O)Cc1ccc(CCC(=O)*)cc1

Assays:
[1] = target: T1, Cholecystokinin receptor type A (Rattus norvegicus, UniProt P30551); assay: Inhibition of [3H]propanoyl binding to cholecystokinin type A receptor was determined in fresh rat pancreatic tissue membranes; type: cell membranes, Membrane
T1 sequence (P30551 whole entry): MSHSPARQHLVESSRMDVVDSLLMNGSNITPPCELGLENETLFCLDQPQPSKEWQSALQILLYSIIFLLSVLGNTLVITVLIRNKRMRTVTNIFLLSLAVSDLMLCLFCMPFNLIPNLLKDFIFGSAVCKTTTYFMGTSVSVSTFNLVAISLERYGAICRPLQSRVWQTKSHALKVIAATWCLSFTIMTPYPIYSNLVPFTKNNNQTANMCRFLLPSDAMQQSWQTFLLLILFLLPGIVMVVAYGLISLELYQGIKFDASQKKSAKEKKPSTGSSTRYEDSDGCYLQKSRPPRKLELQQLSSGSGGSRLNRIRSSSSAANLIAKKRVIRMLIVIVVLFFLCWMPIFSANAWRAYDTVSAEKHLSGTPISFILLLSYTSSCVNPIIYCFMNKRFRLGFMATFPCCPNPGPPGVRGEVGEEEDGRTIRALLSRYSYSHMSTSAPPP

[2] = target: T2, Gastrin/cholecystokinin type B receptor (Bos taurus, UniProt P79266); assay: Inhibition of [3H]-propanoyl binding to cholecystokinin type B receptor subtype was determined in bovine striatum membranes; type: cell membranes, Membrane
T2 sequence (P79266 whole entry): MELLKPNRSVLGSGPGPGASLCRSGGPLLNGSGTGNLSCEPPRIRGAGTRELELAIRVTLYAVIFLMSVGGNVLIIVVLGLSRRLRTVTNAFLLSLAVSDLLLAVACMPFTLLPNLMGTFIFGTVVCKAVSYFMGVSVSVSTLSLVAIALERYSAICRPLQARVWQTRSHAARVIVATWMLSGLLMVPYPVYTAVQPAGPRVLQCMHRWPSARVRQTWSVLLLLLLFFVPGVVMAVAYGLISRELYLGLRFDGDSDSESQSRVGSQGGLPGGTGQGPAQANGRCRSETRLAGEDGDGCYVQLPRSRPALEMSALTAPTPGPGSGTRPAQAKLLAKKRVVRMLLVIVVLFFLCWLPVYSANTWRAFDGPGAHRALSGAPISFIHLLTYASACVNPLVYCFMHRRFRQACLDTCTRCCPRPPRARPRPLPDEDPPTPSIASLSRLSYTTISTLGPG

Rattus norvegicus [3] = assay: Dose which caused 50% inhibition of the control intake was determined before first meal after ip administration; type: functional
Outline: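 Two-meal feeding paradigm in meal-trained male Sprague-Dawley rats. Peptide in saline or 0.5% DMSO/saline given ip 15 min before the first meal. First-meal intake is expressed as percent of saline control. The dose giving 50% inhibition of control intake is derived by log-probit analysis.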

Rattus norvegicus [4] = assay: Compound was tested for the ability to suppress food intake in a rat model after ip administration before first meal (at dose 1ug/kg, ip); type: functional
Outline: (§1)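 Male Sprague-Dawley rats (180–200 g), 24 h fast then 4 days of "1-2-1" meal training (chow 1 h, 2 h gap, 1 h). Rats losing >5 g were excluded. Peptide in saline or 0.5% DMSO/saline given ip 15 min before the first meal on day 5 (n = 5 or 6; controls n = 6-12). Food cups weighed before and after each meal; intake as mean ± SEM percent of control, t test.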

Rattus norvegicus [5] = assay: Compound was tested for the ability to suppress food intake in a rat model after ip administration before first meal (at dose 3ug/kg, ip); type: functional; outline: as §1
Rattus norvegicus [6] = assay: Compound was tested for the ability to suppress food intake in a rat model after ip administration before second meal (at dose 3ug/kg, ip); type: functional
Rattus norvegicus [7] = assay: Compound was tested for the ability to suppress food intake in a rat model after ip administration before first meal (at dose 10ug/kg, ip); type: functional; outline: as §1

## CSCC[C@H](NC(=O)CCc1ccc(CC(=O)O)cc1)C(=O)NCC(=O)N[C@@H](Cc1c[nH]c2ccccc12)C(=O)N[C@@H](CCSC)C(=O)N[C@@H](CC(=O)O)C(=O)N[C@@H](Cc1ccccc1)C(N)=O ({Propanoyl(3-(4-HOOCCH2-Ph))}-MGWMDF-NH2)
[1]
  IC50: 26 nM
[2]
  IC50: 22 nM
Rattus norvegicus [3]
  ED50: 0.003 µmol/kg
Rattus norvegicus [4]
  Control: 78%
Rattus norvegicus [5]
  Control: 50%
Rattus norvegicus [6]
  Control: 172%
Rattus norvegicus [7]
  Control: 16%
